Assay results reported in ChEMBL document CHEMBL3046628, “Synthesis and herbicidal activity of 2-cyano-3-substituted-pyridinemethylaminoacrylates” (J Agric Food Chem, 2003).

Experiments:
Brassica napus [1] = assay: Post-emergence herbicidal activity against Brassica napus (oilseed rape) at 1.5 kg/ha applied through spraying after first true leaf expanded; assay type: functional
How it was run: (§1)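 Seeds sown in 6 cm diameter plastic boxes containing artificial mixed soil. Amaranthus retroflexus seed was reproduced outdoors and stored at room temperature. Alfalfa and rape seed came from a crop institute.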

Amaranthus retroflexus [2] = assay: Pre-emergence herbicidal activity against Amaranthus retroflexus at 1.5 kg/ha applied through spraying immediately after seed plantings; assay type: functional; how it was run: as §1
Medicago sativa [3] = assay: Pre-emergence herbicidal activity against Medicago sativa (alfalfa) at 1.5 kg/ha applied through spraying immediately after seed plantings; assay type: functional; how it was run: as §1
Medicago sativa [4] = assay: Post-emergence herbicidal activity against Medicago sativa (alfalfa) at 1.5 kg/ha applied through spraying after first true leaf expanded; assay type: functional; how it was run: as §1
Zea mays = assay: Phytotoxicity against Zea mays (maize) at 750 g/ha; assay type: organism-based; conditions: in vivo
Amaranthus retroflexus [5] = assay: Post-emergence herbicidal activity against Amaranthus retroflexus at 1.5 kg/ha applied through spraying after first true leaf expanded; assay type: functional; how it was run: as §1
Brassica napus [6] = assay: Pre-emergence herbicidal activity against Brassica napus (oilseed rape) at 1.5 kg/ha applied through spraying immediately after seed plantings; assay type: functional; how it was run: as §1
Medicago sativa [7] = assay: Post-emergence herbicidal activity against Medicago sativa (alfalfa) at 300 g/ha applied through spraying after first true leaf expanded; assay type: functional; how it was run: as §1
Amaranthus retroflexus [8] = assay: Post-emergence herbicidal activity against Amaranthus retroflexus at 1500 g/ha applied through spraying after first true leaf expanded; assay type: functional; how it was run: as §1
Medicago sativa [9] = assay: Post-emergence herbicidal activity against Medicago sativa (alfalfa) at 75 g/ha applied through spraying after first true leaf expanded; assay type: functional; how it was run: as §1
Brassica napus [10] = assay: Post-emergence herbicidal activity against Brassica napus (oilseed rape) at 300 g/ha applied through spraying after first true leaf expanded; assay type: functional; how it was run: as §1
Amaranthus retroflexus [11] = assay: Post-emergence herbicidal activity against Amaranthus retroflexus at 300 g/ha applied through spraying after first true leaf expanded; assay type: functional; how it was run: as §1
Brassica napus [12] = assay: Post-emergence herbicidal activity against Brassica napus (oilseed rape) at 1500 g/ha applied through spraying after first true leaf expanded; assay type: functional; how it was run: as §1
Medicago sativa [13] = assay: Post-emergence herbicidal activity against Medicago sativa (alfalfa) at 1500 g/ha applied through spraying after first true leaf expanded; assay type: functional; how it was run: as §1
Amaranthus retroflexus [14] = assay: Post-emergence herbicidal activity against Amaranthus retroflexus at 75 g/ha applied through spraying after first true leaf expanded; assay type: functional; how it was run: as §1
Brassica napus [15] = assay: Post-emergence herbicidal activity against Brassica napus (oilseed rape) at 75 g/ha applied through spraying after first true leaf expanded; assay type: functional; how it was run: as §1
Medicago sativa [16] = assay: Herbicidal activity against Medicago sativa (alfalfa) at 150 g/ha; assay type: functional
Medicago sativa [17] = assay: Herbicidal activity against Medicago sativa (alfalfa) at 75 g/ha; assay type: functional
Medicago sativa [18] = assay: Herbicidal activity against Medicago sativa (alfalfa) at 18.75 g/ha; assay type: functional
Medicago sativa [19] = assay: Herbicidal activity against Medicago sativa (alfalfa); assay type: functional
Medicago sativa [20] = assay: Herbicidal activity against Medicago sativa (alfalfa) at 37.50 g/ha; assay type: functional

Row | Compound | Activity (Brassica napus [1]) | Activity (Amaranthus retroflexus [2]) | Activity (Medicago sativa [3]) | Activity (Medicago sativa [4]) | Activity (Zea mays) | Activity (Amaranthus retroflexus [5]) | Activity (Brassica napus [6]) | other results
1 | CCOc1ccc(CN/C(SC)=C(\C#N)C(=O)OCCOC)cn1 | 84.5% | 31.3% | 0% | 55.3% | Non-toxic | 70% | 5.1% | –
2 | CS/C(NCc1ccc(Cl)nc1)=C(/C#N)C(=O)OCC1CCCO1 (centres undefined) | 100% | 14.3% | 16.7% | 64% | Non-toxic | 98.8% | 54.2% | Activity (Medicago sativa [7]): 52.3%; Activity (Amaranthus retroflexus [8]): 98.8%; Activity (Medicago sativa [9]): 41.9%; Activity (Brassica napus [10]): 97.3%; Activity (Amaranthus retroflexus [11]): 88.4%; Activity (Brassica napus [12]): 100%; Activity (Medicago sativa [13]): 64%; Activity (Amaranthus retroflexus [14]): 79.1%; Activity (Brassica napus [15]): 94.7%
3 | CCOCCOC(=O)/C(C#N)=C(\NCc1ccc(OC)nc1)C(C)C | 100% | 71% | 32.9% | 53% | Non-toxic | 100% | 100% | –
4 | CCOCCOC(=O)/C(C#N)=C(/C)NCc1ccc(Cl)nc1 | 100% | 93% | 66.4% | 100% | Non-toxic | 100% | 100% | Activity (Amaranthus retroflexus [8]): 100%; Activity (Medicago sativa [9]): 0%; Activity (Brassica napus [12]): 100%; Activity (Medicago sativa [13]): 100%; Activity (Amaranthus retroflexus [14]): 18.3%; Activity (Brassica napus [15]): 14.6%
5 | C=CCOC(=O)/C(C#N)=C(/NCc1ccc(Cl)nc1)SC | 91.7% | 0% | 0% | 100% | Non-toxic | 100% | 0% | Activity (Medicago sativa [7]): 56.1%; Activity (Amaranthus retroflexus [8]): 100%; Activity (Medicago sativa [9]): 15.9%; Activity (Brassica napus [10]): 82.7%; Activity (Amaranthus retroflexus [11]): 61.6%; Activity (Brassica napus [12]): 91.7%; Activity (Medicago sativa [13]): 100%; Activity (Amaranthus retroflexus [14]): 22.2%; Activity (Brassica napus [15]): 33.3%
6 | COC(=O)COC(=O)/C(C#N)=C(/NCc1ccc(Cl)nc1)SC | 0% | 0% | 0% | 4.8% | Non-toxic | 0% | 0% | –
7 | CCOCCOC(=O)/C(C#N)=C(/C)NCc1ccc(OC)nc1 | 69% | 100% | 57.1% | 64% | Non-toxic | 100% | 92.5% | –
8 | CCOCCOC(=O)/C(C#N)=C(/NCc1ccc(Cl)nc1)SC | 80.6% | – | – | 75% | Non-toxic | 100% | – | Activity (Medicago sativa [7]): 57.5%; Activity (Amaranthus retroflexus [8]): 100%; Activity (Medicago sativa [9]): 36.3%; Activity (Medicago sativa [16]): 98.1%; Activity (Brassica napus [10]): 100%; Activity (Amaranthus retroflexus [11]): 96.2%; Activity (Medicago sativa [17]): 95.3%; Activity (Medicago sativa [18]): 80.6%; Activity (Brassica napus [12]): 100%; Activity (Medicago sativa [13]): 76.2%; ED50 (Medicago sativa [19]): 4.35 g/ha; ED90 (Medicago sativa [19]): 39.3 g/ha; Activity (Amaranthus retroflexus [14]): 52.3%; Activity (Medicago sativa [20]): 88.9%; Activity (Brassica napus [15]): 36.8%
9 | CCCOc1ccc(CN/C(C)=C(/C#N)C(=O)OCCOCC)cn1 | 17% | 23.4% | 17.8% | 34.2% | Non-toxic | 31% | 0% | –
10 | CCOCCOC(=O)/C(C#N)=C(/CC)NCc1ccc(Cl)nc1 | 100% | 71.4% | 71.4% | 83.7% | Non-toxic | 100% | 75% | Activity (Medicago sativa [7]): 62.8%; Activity (Amaranthus retroflexus [8]): 100%; Activity (Medicago sativa [9]): 45.3%; Activity (Brassica napus [10]): 98.4%; Activity (Amaranthus retroflexus [11]): 100%; Activity (Brassica napus [12]): 100%; Activity (Medicago sativa [13]): 83.7%; Activity (Amaranthus retroflexus [14]): 88.4%; Activity (Brassica napus [15]): 94.1%
11 | CCOCCOC(=O)/C(C#N)=C(/NCc1ccc(OCC)nc1)SC | 100% | 37.5% | 0% | 91.5% | Non-toxic | 100% | 22% | –
12 | CS/C(NCc1ccc(Cl)nc1)=C(/C#N)C(=O)N1CCOCC1 | 99.4% | 0% | 0% | 75% | Non-toxic | 100% | 0% | Activity (Medicago sativa [7]): 9.7%; Activity (Amaranthus retroflexus [8]): 100%; Activity (Medicago sativa [9]): 0%; Activity (Brassica napus [10]): 0%; Activity (Amaranthus retroflexus [11]): 25%; Activity (Brassica napus [12]): 99.4%; Activity (Medicago sativa [13]): 75%; Activity (Amaranthus retroflexus [14]): 0%; Activity (Brassica napus [15]): 0%
13 | COCCOC(=O)/C(C#N)=C(/NCc1cccnc1)SC | 6.4% | 0% | 0% | 15.9% | Non-toxic | 0% | 9.1% | –
14 | COCCOC(=O)/C(C#N)=C(/NCc1ccc(OC)nc1)SC | 90.1% | 50% | 10% | 72.3% | Non-toxic | 90% | 48.8% | –
15 | CCOCCOC(=O)/C(C#N)=C(/NCc1ccc(Cl)cc1)C(C)C | 96.5% | 52.2% | 0% | 28.1% | – | 93.9% | 0% | –
16 | CCOCCOC(=O)/C(C#N)=C(\NCc1ccc(Cl)nc1)C(C)C | 100% | 97.8% | 23% | 65.9% | Non-toxic | 93.9% | 95.5% | Activity (Medicago sativa [7]): 45.3%; Activity (Amaranthus retroflexus [8]): 100%; Activity (Medicago sativa [9]): 14%; Activity (Brassica napus [10]): 100%; Activity (Amaranthus retroflexus [11]): 93%; Activity (Brassica napus [12]): 100%; Activity (Medicago sativa [13]): 75.6%; Activity (Amaranthus retroflexus [14]): 72.1%; Activity (Brassica napus [15]): 89.4%
17 | CCOCCOC(=O)/C(C#N)=C(/NCc1ccc(Cl)cc1)SC | – | – | – | – | – | – | – | Activity (Medicago sativa [16]): 87%; Activity (Medicago sativa [17]): 80.6%; Activity (Medicago sativa [18]): 59.3%; ED50 (Medicago sativa [19]): 8.85 g/ha; ED90 (Medicago sativa [19]): 193.95 g/ha; Activity (Medicago sativa [20]): 76.9%
18 | CCCOc1ccc(CN/C(=C(/C#N)C(=O)OCCOCC)C(C)C)cn1 | 100% | 30.4% | 14.8% | 75.9% | Non-toxic | 100% | 30.7% | –
19 | CCOCCOC(=O)/C(C#N)=C(\NCc1ccc(OCC)nc1)C(C)C | 100% | 50.7% | 10.1% | 45.8% | Non-toxic | 100% | 54.8% | –
20 | C=CCOC(=O)/C(C#N)=C(/NCc1ccc(Cl)nc1)SCC | 100% | 0% | 0% | 98.8% | Non-toxic | 100% | 0% | –
21 | CCCOc1ccc(CN/C(SC)=C(\C#N)C(=O)OCCOCC)cn1 | 96.8% | 0% | 0% | 0% | Non-toxic | 93.8% | 16.3% | –
22 | CCCCOc1ccc(CN/C(=C(/C#N)C(=O)OCCOCC)C(C)C)cn1 | 100% | 10.1% | 0% | 41% | Non-toxic | 100% | 6.3% | –
23 | CCOCCOC(=O)/C(C#N)=C(/NCc1ccc(OC)nc1)SC | 100% | 56.3% | 36.4% | 80.9% | Non-toxic | 100% | 68.3% | –
24 | CCOCCOC(=O)/C(C#N)=C\NCc1ccc(Cl)nc1 | 7.3% | 12.2% | 14.8% | 15.8% | Non-toxic | 18.3% | 21.8% | –
